These results are taken from paper PMC7869823 (Bioorganic & medicinal chemistry, 2020).

Assay [1] deals with cultured human cells. The settings on record: low concentrations, microinjected; cited from earlier work.
Assay [2] concerns NAADP 23–24 kDa binding protein(s). The following applies: cited from earlier work.
Assay [3] deals with sea urchin NAADP receptor. Put plainly: Ca2+ release in sea urchin egg homogenates. It counts as biochemical. The settings on record: compared to NAADP.
The subject of assay [4] is sea urchin NAADP receptor. Put plainly: Sub-threshold receptor desensitization in sea urchin egg homogenates. It counts as biochemical. The settings on record: compared to NAADP. In a few lines: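 Sea urchin egg homogenates were exposed to increasing sub-threshold concentrations of test compound or NAADP, and time-dependent desensitization was probed by subsequent addition of 1 μM NAADP. Ca2+ release was read as peak fluo-3 fluorescence. IC50 was derived from the concentration-response and compared with that of NAADP.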

Where “and” joins values, the source holds several entries; their conditions need not be identical. Equal values may be shown once.

For the compound `C#Cc1nc2c(N)ncnc2n1[C@@H]1O[C@H](COP(=O)(O)OP(=O)(O)OC[C@H]2O[C@@H]([n+]3cc(N=[N+]=[N-])cc(C(=O)[O-])c3)[C@H](O)[C@@H]2O)[C@@H](O)[C@H]1OP(=O)(O)O` [Compound 9, 5-N3-8-Ethynyl-NAADP], in assay [1], the “Ca2+ release in cultured human cells” value was “elicit Ca^2+ release”. The “photolabeling of NAADP binding protein(s)” value in assay [2] is recorded as “specifically photolabel NAADP 23–24 kDa binding protein(s)”.
`C#Cc1nc2c(N)ncnc2n1[C@@H]1O[C@H](COP(=O)(O)OP(=O)(O)OC[C@H]2O[C@@H]([n+]3cccc(C(=O)[O-])c3)[C@H](O)[C@@H]2O)[C@@H](O)[C@H]1OP(=O)(O)O` [Compound 8, 8-Ethynyl-NAADP]: in assay [3], the “EC50 relative to NAADP (fold greater / fold less potent as an agonist)” value is 89 fold and 90 fold. Moreover, the “decrease in desensitization potency relative to NAADP” value in assay [4] is 86 fold and 90 fold.
